A selection: hits, their analogues and other compounds. The true share with any hit is near 0.55%.
zfTRPN1 agonist: activates the zebrafish TRPN1 channel; HEK293 zebrafish TRPN1-YFP, Fluo-8 calcium fluorescence; 100% = response to 87 µM carbachol; activation, % at 3 µM; hit rate 0.18% among 220,000;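 active = activation above its plate's cutoff, the mean activation of test wells on that plate plus 3 SD, cut at about 19% in these data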;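 note: 0% = DMSO alone and 100% = 87 µM carbachol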
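Material – zebrafish TRPN1-YFP in HEK293 cells · Doses – 3 µM single point · Schedule – dye 1 h 37 °C plus 30 min RT · Signal – Fluo-8 calcium fluorescence, excitation 470-495 nm, emission 515-575 nm · Read-out – % activation versus carbachol response · Control set – carbachol high, DMSO low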
TRPML3 agonist: agonists of human TRPML3 channel | Q8TDD5 | HEK293 TRPML3-YFP, Fluo-8 calcium fluorescence; 100% = the carbachol control signal | activation, % at 3 µM | hit rate 0.29% among 220,000 | AID 1448;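 active = activation above its plate's cutoff, the mean activation of the plate's test wells plus 3 SD, cut at about 12% in these data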;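 note: 0% = DMSO only wells and 100% = carbachol wells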
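Test system: TRPML3-YFP stable HEK293 cells. Doses: single point at 3 µM. Incubation: dye loading 1 h 37 °C then 30 min ambient, 125 s read. Signal: Fluo-8 calcium dye fluorescence, ex 470-495, em 515-575 nm. Measure: percent activation from peak-to-basal fluorescence ratio, scaled between DMSO and carbachol.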
V1aR counter: counter-screen for oxytocin receptor agonists: human V1a receptor agonists. P37288. CHO-V1R cells, Fluo-8 calcium fluorescence, agonist mode; 0% DMSO, 100% 3 nM vasopressin. activation, % at 3 µM. hit rate 0.25% among 320,000;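 active = activation above the mean activation of all tested compounds plus 3 SD, per screening run, cut at about 20% in these data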;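 note: signal is peak over basal fluorescence ratio across a 100 second FLIPR read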
OXTR potentiate: human OXTR potentiation. P30559. activation, % at 3 µM. hit rate 0.061% among 320,000. CHO-OTR cells, Fluo-8 calcium fluorescence, potentiator mode; 0% = oxytocin EC15, 100% = EC100;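 active = activation above that plate's cutoff, the mean activation of tested compounds plus 3 SD, cut at about 6.6% in these data, passing the limit was not always enough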;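 note: 100% uses oxytocin at 75 nM as the full agonist control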
Target sequence (P30559 whole entry, looked up): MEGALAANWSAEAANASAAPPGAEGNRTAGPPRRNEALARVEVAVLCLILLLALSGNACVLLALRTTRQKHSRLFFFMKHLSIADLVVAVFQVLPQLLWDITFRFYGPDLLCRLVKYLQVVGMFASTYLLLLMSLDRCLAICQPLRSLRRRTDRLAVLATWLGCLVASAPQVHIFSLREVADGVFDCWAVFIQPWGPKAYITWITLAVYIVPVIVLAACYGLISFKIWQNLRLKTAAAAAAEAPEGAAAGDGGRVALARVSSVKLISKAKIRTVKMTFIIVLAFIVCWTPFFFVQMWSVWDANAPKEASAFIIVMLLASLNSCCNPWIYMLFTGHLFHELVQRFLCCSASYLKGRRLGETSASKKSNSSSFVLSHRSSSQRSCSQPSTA
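Replication – single well per compound, singlicate · Assay system – CHO cell line stably expressing human OTR · Timing – 6 min pre-incubation, 100 s read · Measure – normalized max/min fluorescence ratio, % activation · Doses – 3.0 µM, one dose · Detection – Fluo-8 calcium dye fluorescence · Probe or stimulus – oxytocin near EC15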
OXTR agonist: human OXTR agonism; CHO-OTR cells, Fluo-8 calcium fluorescence; normalized: DMSO 0%, oxytocin 100%; hit rate 0.32% among 320,000; activation, % at 3 µM; P30559; AID 2435;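 active = activation above the mean of all tested compounds plus 3 SD, cutoff set per screening run, cut at about 20% in these data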;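 note: peak over basal fluorescence ratio from a 100 s FLIPR kinetic read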
TRPN1 ag 2: zebrafish TRPN1 agonism as TRPML3 agonist counter-screen; shares compounds with TRPML3 agonist; HEK293 zebrafish TRPN1-YFP, Fluo-8 calcium fluorescence; scaled: carbachol wells 100%, DMSO wells 0%; activation, % at 3 µM; hit rate 10% among 310;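 active = mean activation over replicates above a set limit taken from the earlier TRPN1 channel primary screen, cut at about 19% in these data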;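 note: 100% = carbachol and 0% = 0.3% DMSO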
TRPML3 ag conf: confirmation of human TRPML3 channel agonists; shares compounds with TRPML3 agonist; HEK293 TRPML3-YFP, Fluo-8 calcium fluorescence; 100% set by carbachol, 0% by DMSO; activation, % at 3 µM; hit rate 80% among 310; AID 1526;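 active = activation above a set limit derived from the earlier primary screen, cut at about 12% in these data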
* marks the source's active call; other numbers are inactive results; · = not tested or not shown.

SMILES	zfTRPN1 agonist	TRPML3 agonist	V1aR counter	OXTR potentiate	OXTR agonist	TRPN1 ag 2	TRPML3 ag conf
Cc1nnc(NS(=O)(=O)c2ccc(Br)cc2)s1	·	·	0	2	0	·	·
CCOc1cc(S(=O)(=O)N2CCCCCC2)ccc1F	-1	15*	-1	-7	-1	0	22*
CC1=CC(C)(C)N(C(=O)CN2C(=O)c3ccccc3C2=O)c2ccccc21	-1	67*	-1	0	-2	2	92*
CCCN(CC(=O)Nc1ccc(Cl)cc1Cl)Cc1cc(=O)n2ccsc2n1	0	0	2	-10	2	·	·
O=C1CSC(c2ccc(F)c(F)c2)N1c1ccccc1F (stereo unspecified)	·	·	-2	-1	-2	·	·
Cc1cccc(CC2CC(=O)N(C3CCCCC3)C2=O)c1 (stereo unspecified)	0	13*	-1	2	-1	-1	66*
Cc1nc(NC(=O)c2csc3ccccc23)sc1C	-2	18*	-1	-10	-2	1	28*
CCN(CC)c1ccc2cc(-c3nnc(-c4ccccc4)o3)c(=O)oc2c1	19	12*	50*	-17	42*	248*	177*
CC(SCc1ccccc1)C(=O)Nc1ccc(F)cc1 (stereo unspecified)	-3	-1	0	-4	-3	·	·
Cc1cc(N2CCOCC2)nc(N)n1	10	12*	2	-5	2	9	7
CCOC(=O)CSc1nc2c(sc(=S)n2-c2ccccc2OC)c(=O)n1Cc1ccco1	12	40*	0	-3	1	16	59*
Cc1ccc(S(=O)(=O)N2CCC(C)CC2)cc1[N+](=O)[O-]	-1	93*	·	·	·	1	87*
Cc1cccc(CC2CC(=O)N(c3ccccc3)C2=O)c1 (stereo unspecified)	0	0	0	5	0	·	·
O[C@@H](c1cc(C(F)(F)F)nc2c(C(F)(F)F)cccc12)[C@H]1CCCCN1	·	·	9	-18	17	·	·
Cc1noc(C)c1COC(=O)c1cccc(S(=O)(=O)N2CCCCCC2)c1	11	13*	6	-8	9	6	18*
On1onc2c3cc(-c4ccccc4)nc3ccc21	1	12*	1	-10	3	3	1
COc1ccc(C(=O)N/N=C/c2sc3ccccc3c2O)cc1	4	1	7	-9	10	·	·
O=C(Nc1nc2cc(Cl)ccc2s1)C1CCCN(S(=O)(=O)c2cccc3cccnc23)C1 (stereo unspecified)	-1	-1	-1	0	0	·	·
CCC(C)N1C(=O)CCC1C(=O)O (stereo unspecified)	0	0	0	-2	0	·	·
COc1ccc2c(c1)C(C)CC(C)(C)N2C(=O)CSc1nc2ccccc2s1 (stereo unspecified)	0	18*	1	-13	-1	-1	33*
O=C(NC(=S)NNC(=O)c1cccs1)c1ccc(Br)o1	2	12*	16	-9	13	18	22*
CC(=O)c1ccc(OC(=O)c2ccc(Br)o2)cc1	-1	0	9	-9	15	·	·
COc1ccc(S(=O)(=O)N2CCCCC2)cc1C(C)C	3	74*	0	-13	-2	-2	138*
Cc1noc(C)c1COC(=O)c1ccc(F)c(S(=O)(=O)N2CCCCC2)c1	4	3	2	-12	0	·	·
CN1C(=O)c2ccc(N3CCCC3)cc2C1=O	1	1	4	-5	4	·	·
SMILES	zfTRPN1 agonist	TRPML3 agonist	V1aR counter	OXTR potentiate	OXTR agonist	TRPN1 ag 2	TRPML3 ag conf
COc1ccc(CCN2C(=O)CSC2=Nc2ccc(C(C)C)cc2)cc1OC	5	13*	8	-15	0	5	14*
COc1ccc(S(=O)(=O)N2CCC(C)CC2)cc1Br	0	66*	-1	-14	-2	-1	106*
COc1ccc(C2SCCN2C(=S)Nc2ccc(F)cc2)cc1 (stereo unspecified)	3	1	2	-8	3	·	·
CC(NC(=O)C(=O)N/N=C\c1cccc([N+](=O)[O-])c1)c1ccccc1 (stereo unspecified)	0	0	-1	-5	-2	·	·
CN(/N=C/C=C/c1ccccc1)C1=NS(=O)(=O)c2ccccc21	1	1	0	-4	2	·	·
COc1ccc(Cc2nnc(NC(=O)Nc3ccc(C)cc3)s2)cc1OC	·	·	1	-7	-1	·	·
NC(=NCc1ccccc1)c1cccc([N+](=O)[O-])c1	·	·	1	-1	2	·	·
Cc1ccc(S(=O)(=O)N(C)c2ccc(OCC(=O)Nc3nnc(C4CC4)s3)cc2)cc1	0	44*	·	·	·	1	53*
CCOc1ccc2oc(C(=O)N(CCOC)c3c(N)n(CC(C)C)c(=O)[nH]c3=O)c(C)c2c1	·	·	0	4	1	·	·
Cc1cc2nc3c(=O)[nH]c(=O)[nH]c3nc2c([N+](=O)[O-])c1N	15	12*	·	·	·	7	5
Cc1ccc(S(=O)(=O)N2CCCCCC2)cc1[N+](=O)[O-]	-1	12*	-2	-6	-3	-1	19*
O=C(CCCc1nc(-c2ccccc2Cl)no1)N1CCOCC1	1	1	1	-3	1	·	·
Cn1cccc1/C=N/n1c(-c2ccco2)n[nH]c1=S	2	7	-1	0	0	·	·
Cc1ccc(S(=O)(=O)NC2CCCCC2)c2nsnc12	-1	11*	0	-7	-2	0	12*
COc1ccc(N2CCN(C(=O)CSc3nc4nc(C)cc(C)n4n3)CC2)cc1	·	·	1	7	0	·	·
O=[N+]([O-])c1ccc(C23CC4CC(CC(O)(C4)C2)C3)cc1	·	·	4	-9	3	·	·
COc1ccc(S(=O)(=O)N2CCCCCC2)cc1C(=O)OCc1c(C)noc1C	3	30*	0	-6	-1	2	14*
Cc1ccc(N/C(N)=N/c2nc(C)cc(C)n2)cc1	9	15*	7	-12	7	31*	20*
CC(C)Oc1ccc(/C=N/NC(=O)C(CSCc2ccccc2)NC(=O)c2ccc([N+](=O)[O-])cc2)cc1 (stereo unspecified)	1	53*	-1	-15	-2	6	78*
COC(=O)c1ccc(CN(c2ccccc2Cl)S(C)(=O)=O)cc1	-2	0	1	-8	-1	·	·

Assay outcomes (PubChem BioAssay)
